# Assay results reported in article PMC3263504 (Cell Death and Differentiation, 2011).
# No end group written: not given here. *: point of attachment. Biotin = O=C1N[C@H]2[C@H](CS[C@H]2CCCCC(=O)*)N1
# B1: Biotin-BH4-Bcl-2 (peptide)
# peptide: Biotin-RTGYDNREIVMKYIHYKLSQRGYEW
# B2: Biotin-BH4-Bcl-Xl D/K (peptide)
# peptide: Biotin-MSQSNRELVVKFLSYKLSQKGYSW
# What was measured:
# GST-Dom3 = assay: GST pull-down of full-length 3xFLAG-Bcl-2 proteins from COS-1 lysates; assay type: binding, mouse; settings: lysates of transfected COS-1 cells, result in words
# In short: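 Lysates (200 μg) of COS-1 cells transiently transfected with 3xFLAG-Bcl-2, K/D mutant or empty vector, incubated with purified GST-Dom3 (IP3R1 a.a. 923–1581, E. coli BL21(DE3)-expressed, PBS-dialyzed). Beads washed four times in 150 mM NaCl buffer without BSA, eluted in LDS 3 min at 95°C. Anti-FLAG western blot; bands quantified, normalized to GST binding; at least five independent experiments.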
# C6 glioma cells [1] = assay: PAC-1-induced apoptosis in C6 glioma cells; assay type: cell-based, rat; settings: PAC-1 150 μM, 6 h
# In short: (§1)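 C6 glioma monolayers in situ electroporated (100 V peak-to-peak, 500 µm electrode gap, low-conductivity sorbitol buffer) with 100 μM DTR and 20 μM peptide. Trigger applied in medium for 6 h: STS 2 μM or PAC-1 150 µM. Apoptosis stained with FITC-VAD-FMK (10 μM, 40 min, 37°C), PFA-fixed, DAPI. Five images inside and five outside the electroporated area; AI inside relative to outside, then vs vehicle (100%).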
# GST = assay: SPR, parental GST; assay type: binding; settings: GST up to 40 μM, result in words
# In short: (§2)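 SPR at 25°C. Biotinylated BH4 peptides (200 ng, 58.2 pmol, >80% pure) immobilized on a streptavidin chip in PBS/0.005% P20, pH 7.0. Analyte was GST-Dom3 or parental GST in PBS, 30 μl/min, several concentrations in random order; response in RU. Scrambled-peptide reference cell subtracted. Regeneration with 25 mM NaOH/0.002% SDS. At least three independent chips.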
# GST-Dom3 IP3R1 = GST-Dom3 IP3R1 (Mus musculus, UniProt P11881); assay: SPR, GST-Dom3 of IP3R1 on immobilized biotinylated BH4 peptides; assay type: binding; settings: association phase, corrected for scrambled peptide, result in words
# GST-Dom3 IP3R1, sequence (P11881 923-1581): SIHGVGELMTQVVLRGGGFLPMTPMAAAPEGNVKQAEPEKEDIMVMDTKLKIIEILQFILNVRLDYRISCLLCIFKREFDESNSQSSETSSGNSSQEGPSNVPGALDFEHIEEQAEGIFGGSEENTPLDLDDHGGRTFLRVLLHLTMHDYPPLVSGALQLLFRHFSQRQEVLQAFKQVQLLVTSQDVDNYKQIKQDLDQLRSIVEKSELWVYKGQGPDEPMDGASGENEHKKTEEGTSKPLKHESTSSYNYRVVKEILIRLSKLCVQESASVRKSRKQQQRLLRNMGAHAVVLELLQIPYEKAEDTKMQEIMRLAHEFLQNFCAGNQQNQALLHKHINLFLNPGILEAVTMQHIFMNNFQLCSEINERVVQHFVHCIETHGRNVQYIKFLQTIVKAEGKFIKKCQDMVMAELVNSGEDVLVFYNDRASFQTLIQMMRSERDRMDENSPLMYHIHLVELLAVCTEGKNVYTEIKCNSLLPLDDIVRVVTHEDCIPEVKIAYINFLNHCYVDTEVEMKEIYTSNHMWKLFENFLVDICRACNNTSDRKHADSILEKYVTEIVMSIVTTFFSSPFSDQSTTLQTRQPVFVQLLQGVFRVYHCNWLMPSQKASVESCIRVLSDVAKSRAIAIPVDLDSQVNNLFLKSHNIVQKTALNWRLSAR
# In short: as §2
# IP3R = assay: Unidirectional 45Ca2+-flux assay in saponin-permeabilized MEF cells; assay type: cell-based, mouse; settings: for effect of alanine mutation on the inhibitory action of BH4-Bcl-2 on IICR: 60 μM mutant peptide, result in words; for effect on IICR (dose-response): 3 μM IP3, result in words
# In short: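 MEF cells at 30°C permeabilized 10 min with 20 µg/ml saponin (imidazole-KCl, pH 6.8, 1 mM ATP, 1 mM EGTA). Stores loaded 45 min with 150 nM free 45Ca2+, 5 mM ATP, 10 mM NaN3. Efflux medium contained 1 mM EGTA and 4 μM thapsigargin, changed every 2 min. Peptides (alanine mutants 60 μM) added 4 min before IP3 (3 μM, 2 min, after 10 min efflux). Residual Ca2+ released with 2% SDS; read-out fractional loss (%/2 min).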
# C6 glioma cells [2] = assay: Staurosporine-induced apoptosis in C6 glioma cells; assay type: cell-based, rat; settings: 6 h, result in words
# In short: as §1
# [3] = biological target: GST-Dom3 IP3R2 (a.a. 913–1562) (mouse, UniProt Q9Z329 913-1562); assay: SPR
# GST-Dom3 IP3R2 (a.a. 913–1562), sequence (Q9Z329 913-1562): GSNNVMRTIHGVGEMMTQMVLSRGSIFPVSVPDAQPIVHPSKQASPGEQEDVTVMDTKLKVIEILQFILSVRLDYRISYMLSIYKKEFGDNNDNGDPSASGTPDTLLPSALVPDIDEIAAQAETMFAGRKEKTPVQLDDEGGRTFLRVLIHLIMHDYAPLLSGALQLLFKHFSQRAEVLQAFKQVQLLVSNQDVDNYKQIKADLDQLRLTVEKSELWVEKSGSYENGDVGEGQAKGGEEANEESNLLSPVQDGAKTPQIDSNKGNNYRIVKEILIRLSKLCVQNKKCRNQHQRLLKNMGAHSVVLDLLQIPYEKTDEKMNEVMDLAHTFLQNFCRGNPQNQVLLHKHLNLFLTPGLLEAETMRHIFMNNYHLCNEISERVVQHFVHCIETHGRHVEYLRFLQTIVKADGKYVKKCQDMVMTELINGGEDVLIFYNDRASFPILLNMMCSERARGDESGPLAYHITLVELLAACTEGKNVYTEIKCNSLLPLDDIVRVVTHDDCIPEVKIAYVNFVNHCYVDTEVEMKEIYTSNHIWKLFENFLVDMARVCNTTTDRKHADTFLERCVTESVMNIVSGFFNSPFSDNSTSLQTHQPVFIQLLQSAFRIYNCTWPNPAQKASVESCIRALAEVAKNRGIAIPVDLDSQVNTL
# [4] = biological target: GST-Dom3 IP3R3 (a.a. 910–1427) (rat, UniProt Q63269 910-1427); assay: SPR
# GST-Dom3 IP3R3 (a.a. 910–1427), sequence (Q63269 910-1427): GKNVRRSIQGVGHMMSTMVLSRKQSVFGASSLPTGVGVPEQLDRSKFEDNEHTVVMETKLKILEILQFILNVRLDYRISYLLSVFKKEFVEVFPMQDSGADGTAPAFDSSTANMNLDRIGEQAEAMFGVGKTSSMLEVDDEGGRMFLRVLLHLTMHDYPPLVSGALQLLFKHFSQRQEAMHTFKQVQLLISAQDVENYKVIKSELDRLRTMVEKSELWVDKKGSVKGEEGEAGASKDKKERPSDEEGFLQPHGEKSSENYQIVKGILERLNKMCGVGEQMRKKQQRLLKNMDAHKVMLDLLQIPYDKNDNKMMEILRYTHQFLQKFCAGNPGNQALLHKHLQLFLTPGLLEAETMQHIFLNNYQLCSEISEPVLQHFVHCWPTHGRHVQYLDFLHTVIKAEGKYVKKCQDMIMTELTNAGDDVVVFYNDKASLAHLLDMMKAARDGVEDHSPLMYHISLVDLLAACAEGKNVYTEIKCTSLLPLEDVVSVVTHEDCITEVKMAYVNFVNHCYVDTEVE
# [5] = biological target: GST-Dom3 (a.a. 923–1581 of IP3R1) (mouse, UniProt P11881 923-1581); assay: SPR
# GST-Dom3 (a.a. 923–1581 of IP3R1), sequence (P11881 923-1581): as the sequence (P11881 923-1581) above
molecule,measurement,setting,value
"3xFLAG-Bcl-2 K/D: full-length 3xFLAG-Bcl-2 with Lys17 mutated into Asp, expressed in COS-1 cells",binding to GST-Dom3 compared with wild-type 3xFLAG-Bcl-2,GST-Dom3,severely compromised
C=CCc1cccc(/C=N/NC(=O)CN2CCN(Cc3ccccc3)CC2)c1O [PAC-1],"apoptosis, share of the cell population",C6 glioma cells [1],~15%
Biotin-MSQSNRELVVDFLSYKLSQKGYSW [biotin-BH4-Bcl-Xl],binding of GST (control),GST,bound to neither
Biotin-MSQSNRELVVKFLSYKLSQKGYSW [biotin-BH4-Bcl-Xl D/K],specific binding of GST-Dom3 (resonance units),GST-Dom3 IP3R1,able to bind GST-Dom3
"Biotin-RTGYANAEIVMKYIAEKLSAAGKEW [biotin-BH4-Bcl-2BIND, reference compound]",specific binding of GST-Dom3 (resonance units),GST-Dom3 IP3R1,did not specifically bind
H20A (RTGYDNREIVMKYIAYKLSQRGYEW),effect of alanine mutation on the inhibitory action of BH4-Bcl-2 on IICR,IP3R,largest effect on the inhibitory action
K17A (RTGYDNREIVMAYIHYKLSQRGYEW),effect of alanine mutation on the inhibitory action of BH4-Bcl-2 on IICR,IP3R,largest effect on the inhibitory action
NVYTEIKCNSLLPLDDIVRV [IDP],effect of IDP on BH4-Bcl-2-mediated protection against STS,"C6 glioma cells [2]; IDP co-loaded with BH4-Bcl-2, STS 2 μM",completely suppressed
same,effect of IDP on the protection by BH4-Bcl-Xl against STS,"C6 glioma cells [2]; IDP co-loaded with BH4-Bcl-Xl, STS 2 μM",independent of IDP
R26A (RTGYDNREIVMKYIHYKLSQAGYEW),effect of alanine mutation on the inhibitory action of BH4-Bcl-2 on IICR,IP3R,largest effect on the inhibitory action
"RTGYANAEIVMKYIAEKLSAAGKEW [BH4-Bcl-2BIND, reference compound]",effect on IICR (dose-response),IP3R,did not inhibit IICR
RTGYDNREIVMKYIHYKLSQRGYEW [BH4-Bcl-2 K/D],effect on IICR (dose-response),IP3R,largely ineffective
"WYEKQRSLHGIMYYVIEDRNTKGYR [BH4-Bcl-2SCR, reference compound]",effect on IICR (dose-response),IP3R,did not inhibit IICR
Y21A (RTGYDNREIVMKYIHAKLSQRGYEW),effect of alanine mutation on the inhibitory action of BH4-Bcl-2 on IICR,IP3R,largest effect on the inhibitory action
B1,binding result,[3],binds
same,binding result,[4],binds
B2,binding result,[5],binds
